# This is a sample that favours compounds with a hit; in the whole collection about 4.9% have one here.
# STAT1 activator: activators of IFN-gamma induced STAT1 signaling | actives 2.6% (n = 200,000) | activation (% of control), % at 5.5 µM | NIH 3T3 STAT1-luciferase reporter, luminescence; 100% = IFN-gamma alone, no compound;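 active means activation above the screen-wide mean activation plus 3 SD, cut at about 130% in these data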;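 further: raw ratio to IFN-gamma control signal so 100% means no change and 0% no light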
# NF-kB neuron act: NF-kB expression increase, human neuronal cells; AID 1239; NF-kB reporter expression; hits give high values; actives 1.6% (n = 190,000); fold change at 12.5 µM; in the data active means fold change above about 3.3
# STAT3 act: increases IL-6 driven STAT3 reporter signal; U3A cells, IL-6 STAT3-luciferase reporter, luminescence; 100% = signal with IL-6 EC80 alone; activation (% of control), % at 5.6 µM; actives 0.91% (n = 190,000);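 active means activation above the screen-wide mean of compound activation plus 3 SD, cut at about 130% in these data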;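 further: 0% = background luminescence of wells with medium and substrate only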
#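 Test system: human U3A cells carrying STAT3-luciferase construct; control set: IL-6-only wells as 100% reference; timing: compound pre-incubation 1 h before IL-6, then 6 h stimulation at 37 °C; also added: IL-6 stimulus at 33 ng/mL final; evaluation: % activation versus median of IL-6-stimulated wells; detection: reporter luminescence signal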
# STAT3 inh: inhibitors of IL-6 induced STAT3 signaling; U3A cells, IL-6 STAT3-luciferase reporter, luminescence; host cell line lacks STAT1; inhibition, % at 5.5 µM; actives 0.89% (n = 190,000); AID 862;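 active means inhibition above the mean inhibition across all screened compounds plus 3 SD, cut at about 44% in these data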;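 further: 0% = DMSO only wells and 100% = 100 µM nifuroxazide control wells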
# APP 5'UTR act: APP 5'UTR luciferase reporter activation. SH-SY5Y APP 5'UTR luciferase reporter, luminescence; zero percent = DMSO vehicle wells. AID 1276. actives 1% (n = 190,000). activation, % at 2 µM;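 active means activation above a set limit, based on mean plus 3 SD of controls, cut at about 140% in these data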
# STAT1 inh: inhibitors of IFN-gamma induced STAT1 signaling. inhibition, % at 5.5 µM. NIH 3T3 STAT1-luciferase reporter, luminescence. actives 0.35% (n = 200,000). AID 920;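 active means inhibition above a set limit, the mean inhibition across all tested compounds plus 3 SD, cut at about 34% in these data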;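 further: 0% = IFN-gamma with DMSO and 100% = IFN-gamma with 300 µM nifuroxazide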
# An asterisk follows results filed as active.
SMILES,STAT1 activator,NF-kB neuron act,STAT3 act,STAT3 inh,APP 5'UTR act,STAT1 inh
O=C(Nc1nc2ccccc2[nH]1)c1ccc(Br)o1,144*,3.6*,123,-27,91,-49
Cc1cc([N+](=O)[O-])nn1CCCC(=O)Nc1cccc(Cl)c1Cl,99,1,83,24,-19,2
CN1CCN(c2nc(-c3cc4ccccc4o3)cs2)CC1,129*,2.8,106,-8,109,-33
Cc1ccc(NC(=O)C2CCCN(c3ncccn3)C2)cc1F (configuration not stated),149*,3.5*,112,-11,89,-53
CS(=O)(=O)N1N=C(c2ccccc2)CC1c1ccc2c(c1)OCO2 (configuration not stated),137*,2,122,-14,0,-41
CCCCN(CC)C(=O)c1cc2cc3ccc(OC)cc3nc2o1,122,1.9,108,-7,62,-25
Cc1csc(NC(=O)c2cn3ccccc3n2)n1,39,0.97,23,96*,68,65*
Cc1ccc(C(=O)NCCSC(C)(C)C)cc1,128,4.1*,86,22,125,-31
CC(C)(C)c1nnc(NC(=O)c2cccs2)s1,134*,3.4*,80,27,68,-39
N#C/C(=C\c1cc([N+](=O)[O-])c(N2CCOCC2)cc1N1CCOCC1)c1nc2ccccc2[nH]1,107,0.46,100,5,-4,-7
Cc1cccc(-n2ncc3c(NCc4ccco4)ncnc32)c1,130*,2.6,112,-7,49,-31
COc1ccc([N+](=O)[O-])cc1N(CC(=O)N(C)C)S(C)(=O)=O,91,1,93,13,3,9
Nc1nc(-c2ccc3c(c2)CCCC3)cs1,136*,5.3*,95,12,95,-38
COC(=O)c1ccc(Cl)c(NC(=O)c2ccc(-c3ccccc3)cc2)c1,101,1.3,136*,-31,-2,-1
COc1ccccc1N1CCN(CC(=O)Nc2ccc(-n3cnnn3)cc2)CC1,94,1.1,99,7,19,4
CCN(CC)c1ccc(NC(=O)COC(=O)/C=C/c2nc3ccccc3s2)cc1,102,0.9,102,-8,-10,-2
COc1cc(/C=N/Nc2nc3ccccc3s2)ccc1OC(=O)c1ccccc1F,106,12*,119,-27,173*,-4
COc1ccc(C)cc1NC(=O)CNC(C)C(=O)Nc1cc(Cl)ccc1Cl (configuration not stated),100,0.9,105,-4,-15,-1
COc1ccccc1NC(=O)c1ccc(NC(=O)CN2C(=O)CN(C)C2=O)cc1,97,0.82,102,1,14,1
COc1ccc(N(C)S(=O)(=O)c2cccc(C(=O)OCC(=O)Nc3sc4c(c3C#N)CCCCC4)c2)cc1,87,1.3,94,5,12,14
Cc1cnc(NC(=O)COc2ccccc2Cl)s1,45,1.1,26,92*,100,61*
N/C(=N\OC(=O)COc1ccc(Br)cc1Cl)c1cccnc1,127,1.6,116,-13,62,-31
Cc1nn(-c2nc3ccccc3s2)c(N)c1Sc1ccc(F)cc1,138*,1.2,158*,-59,32,-42
CCCn1c(N/N=C(C)\C=C\c2ccccc2)nc2c1c(=O)[nH]c(=O)n2C,99,1,95,8,0,-2
Nc1ccc(NC(=O)NC2CCCCC2)cc1[N+](=O)[O-],127,1.6,111,-9,70,-31
SMILES,STAT1 activator,NF-kB neuron act,STAT3 act,STAT3 inh,APP 5'UTR act,STAT1 inh
O=C(NCCc1cccs1)c1cccs1,134*,2.3,93,16,94,-39
Cc1c(C(=O)OC2CCCC2)[nH]c2c1C(=O)CC(c1ccco1)C2 (configuration not stated),97,4.3*,120,-25,-94,0
Cc1nn(C)cc1C(C)NCc1c(C(=O)N2CCCCCCC2)nc2ccc(Cl)cn12 (configuration not stated),107,0.84,110,-5,1,-10
CCOc1ccc(/C=C\C(C)=N\O)cc1,128,5.1*,92,13,121,-31
Cc1cccc(-c2nnc(-c3ccccc3)o2)c1,132*,3.2,118,-15,89,-35
COc1ccc(/C=N/Nc2c(Cl)cc(Cl)cc2Cl)cc1CN1CCOCC1,108,0.96,100,-1,-5,-8
CCCc1nc2ccccc2c(=O)n1-c1ccc(C(=O)OCC)cc1,85,1.1,85,23,11,16
CCCSc1nsc(NC(=O)c2cccnc2OCC)n1,111,1.4,102,0,-2,-13
Fc1ccccc1/C=N/Nc1ncnc2ccccc12,127,7.9*,84,26,76,-29
CCCn1c(SCc2nc3ccccc3s2)n[nH]c1=O,134*,2.1,124,-18,119,-36
Cc1ccc(C(=O)Nc2cnc3ccccc3c2)cc1,16,0.71,9,110*,-31,91*
CCOC(=O)c1sc(/N=C/c2c(O)ccc3ccccc23)cc1C,100,1.4,95,8,-4,0
CSc1cccc(NC(=S)N(CCCN2CCC(C)CC2)Cc2cccs2)c1,108,0.85,100,12,-1,-9
CC(=O)NCc1ccc(C(=O)CCl)s1,99,4*,102,5,7,1
O=c1c2c(-c3cccs3)csc2ncn1-c1ccc(Br)cc1,98,0.74,104,0,-9,2
c1ccc(NCC2OCc3ccccc3CO2)cc1,136*,2.3,100,-3,58,-40
COc1ccccc1NC(=O)Nc1nnc(C(C)C)s1,140*,1.7,107,-5,43,-44
Nc1cc(C(=O)O)c(Oc2ccc(Cl)cc2Cl)cc1C(=O)O,96,1.2,102,7,-5,5
Nc1[nH]ncc1-c1ccc(F)cc1,104,1.3,102,0,11,-5
Cc1nn(C)cc1CN(C)C(=O)CCc1nnc(CCC2CCCCC2)o1,116,1.4,105,-2,5,-20
Cc1ccc(NC(=O)c2cc(C)on2)cc1,130*,3.3*,71,37,82,-32
CCOc1ccc(NC(=O)CCC(=O)NNC(=O)c2ccco2)cc1,104,1,111,-11,3,-4
CC(=O)c1cccc(NC(=S)NC(=O)c2ccccc2)c1,133*,3.8*,93,8,71,-37
Cc1cccc(/C=C\c2nc3ccccc3c(=O)[nH]2)c1,144*,1.2,67,39,158*,-47
Cc1c(-c2ccccc2)[n+](=O)c(-c2ccc(Cl)cc2)c(C)n1[O-],93,1,96,9,10,4

# Bioassay records from PubChem.
